High-throughput results: PubChem, Broad Institute
INS-1E ATP HTS – rescue of cytokine-induced death in INS-1E beta cells; protection from cytokine-induced ATP loss, % at 10 µM; 20,000 tested, 0.1% active; INS-1E cytokine-induced death, ATP luminescence, 48 h; normalised: neutral wells 0, positive control 100;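 active = mean replicate protection from cytokine-induced ATP loss at least 50% and at least 75% of replicates each reaching 50%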
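Assay system: INS-1E rat cells / Quantity: 8000 cells per well / Medium: RPMI without phenol red, 5% FBS / Probe or stimulus: three-cytokine cocktail (IFN-γ, TNF-α, IL-1β) / Dosing: one compound concentration, pin transfer / Timing: 48 h co-treatment, 10 min post-lysis read / Technique: CellTiter-Glo luminescence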
A1 apoptosis 2 – blocks A1, raising caspase activity | MEF A1-2A-BIM cells, caspase-Glo luminescence, 3 h; percent of clofoctol response, DMSO zero | caspase activation, % (test concentration not listed) | 24,000 tested, under 10 active | AID 2465; in the data active = caspase activation above about 5.9%
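system = A1-2A-BIM-expressing MEF cells | quantity = 2500 MEF cells/well | dosing = 50 nL compound per well, pinned | schedule = overnight cell settling, then 3 h compound exposure, 37 °C | signal = luminescence from DEVD-luciferin Caspase-Glo reagent, 1:1 in 50 mM HEPES, 1 h RT | read-out = Caspase-3/7 activation, seen as rise in luminescence signal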
T cruzi HTS – inhibitors of intracellular Trypanosoma cruzi | intracellular Trypanosoma cruzi in host cells, plate reader | activity score (inhibition), % at 5.01 µM | 22,000 tested, 4.9% active; in the data active = activity score above about 55%;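 also: parasites and compound incubated about four days before reading; 0% = median of neutral control wells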
* = called active by the depositor. Many of the other results were omitted from the sample, so hits are more common in it than they were.

For C[C@@H]1CN([C@@H](C)CO)C(=O)c2cccc(NC(=O)Nc3ccc(C(F)(F)F)cc3)c2O[C@@H]1CN(C)Cc1ccc2c(c1)OCO2 the results were INS-1E ATP HTS -33, A1 apoptosis 2 1 and T cruzi HTS 61*.
For C[C@@H]1CN([C@@H](C)CO)C(=O)Cc2cc(NC(=O)Nc3ccc(C(F)(F)F)cc3)ccc2O[C@@H]1CN(C)S(=O)(=O)c1ccc(F)cc1 the results were INS-1E ATP HTS -4 and T cruzi HTS 81*.
NC(=O)[C@@H]1[C@H]2C(=O)O[C@H](c3ccccc3)[C@H](c3ccccc3)N2[C@H](c2ccccc2OCCO)[C@@]12C(=O)Nc1ccc(C#CC3(O)CCCCCC3)cc12 was read as A1 apoptosis 2 0.
C[C@H]1CN([C@@H](C)CO)C(=O)c2cccc(NC(=O)c3ccncc3)c2O[C@@H]1CN(C)Cc1ccc(-c2ccccc2)cc1 was read as INS-1E ATP HTS -16 and T cruzi HTS 79*.
For C[C@@H]1CCCCO[C@@H](CN(C)C(=O)Nc2ccc(C(F)(F)F)cc2)[C@H](C)CN([C@@H](C)CO)C(=O)c2cc(NS(=O)(=O)c3ccc(F)cc3)ccc2O1 the results were A1 apoptosis 2 0.
Screening C[C@H](CO)N1C[C@H](C)[C@@H](CN(C)Cc2ccncc2)Oc2ccc(NC(=O)Nc3ccc(C(F)(F)F)cc3)cc2CC1=O returned A1 apoptosis 2 0.
For COc1ccc(C#Cc2cnc3c(c2)C(=O)N([C@H](C)CO)C[C@H](C)[C@H](CN(C)C)O3)cc1OC the results were A1 apoptosis 2 0 and T cruzi HTS 83*.
Screening Cc1ccc(S(=O)(=O)Nc2cccc3c2O[C@@H](CN(C)Cc2ccc(Oc4ccccc4)cc2)[C@@H](C)CN([C@H](C)CO)C3=O)cc1 returned INS-1E ATP HTS -64, A1 apoptosis 2 0 and T cruzi HTS 65*.
For C[C@@H]1CCCCO[C@@H](CN(C)Cc2ccccc2)[C@@H](C)CN([C@H](C)CO)C(=O)c2cc(NC(=O)Nc3ccc(C(F)(F)F)cc3)ccc2O1 the results were INS-1E ATP HTS -40 and T cruzi HTS 71*.
For O=C(C1=C[C@H](c2ccc(C(F)(F)F)cc2)C[C@H](OCCCCO)O1)N1CCCCCCC1 the results were A1 apoptosis 2 0.
Screening C[C@H](CO)N1C[C@H](C)[C@H](CN(C)S(=O)(=O)c2ccccc2)Oc2ncc(-c3cc4ccccc4o3)cc2C1=O returned A1 apoptosis 2 0 and T cruzi HTS 62*.
Screening NC(=O)COc1ccc(/C=N/NC(=O)c2ccccn2)cc1 returned INS-1E ATP HTS -8, A1 apoptosis 2 -6 and T cruzi HTS -7.
Screening O=C(N/N=C/c1ccc(O)c2ccccc12)c1ccccc1O returned INS-1E ATP HTS -19, A1 apoptosis 2 -7 and T cruzi HTS -16.
`C[C@@H]1CCCCO[C@H](CN(C)CC2CCCCC2)[C@H](C)CN([C@H](C)CO)C(=O)c2cc(NC(=O)Nc3ccc(C(F)(F)F)cc3)ccc2O1` gave A1 apoptosis 2 2.
`C=CCOC(=O)[C@H]1[C@@H]2C(=O)O[C@@H](c3ccccc3)[C@@H](c3ccccc3)N2[C@@H](c2ccc(OCCOC(=O)[C@H]3C[C@H]4C(=O)N[C@@H](CCCCNC(C)=O)C(=O)N4[C@H]3c3cccc(OCCO)c3)cc2)[C@]12C(=O)Nc1ccccc12` gave A1 apoptosis 2 1.
CC(C)(C)NC(=O)C(OC(=O)c1ccccc1)c1ccco1 (stereo not given) was read as A1 apoptosis 2 0.
C[C@H]1CN([C@@H](C)CO)C(=O)Cc2cc(NC(=O)Nc3ccc(C(F)(F)F)cc3)ccc2O[C@H]1CN(C)S(=O)(=O)c1ccc(F)cc1 was read as INS-1E ATP HTS -13, A1 apoptosis 2 -2 and T cruzi HTS 31.
Screening C[C@@H]1CN([C@H](C)CO)C(=O)c2cccc(NS(=O)(=O)c3cn(C)cn3)c2O[C@@H]1CN(C)CC1CCCCC1 returned INS-1E ATP HTS 1, A1 apoptosis 2 1 and T cruzi HTS 60*.
For C[C@@H]1CN([C@H](C)CO)C(=O)c2cccc(NC(=O)c3ccc(-c4nccs4)cc3)c2O[C@@H]1CN(C)Cc1ccc(Oc2ccccc2)cc1 the results were INS-1E ATP HTS -52 and T cruzi HTS 42.
For C[C@@H]1CN([C@@H](C)CO)C(=O)Cc2cc(NC(=O)C3CCCCC3)ccc2O[C@@H]1CN(C)Cc1ccc(C(F)(F)F)cc1 the results were INS-1E ATP HTS -10, A1 apoptosis 2 0 and T cruzi HTS 44.
Screening COc1ccc(/C=N/NC(=O)CCCCCC(=O)Nc2ccccc2O)c(OC)c1 returned INS-1E ATP HTS 19, A1 apoptosis 2 0 and T cruzi HTS -11.
Screening C[C@H](CO)N1C[C@H](C)[C@H](CN(C)C(=O)NC2CCCCC2)Oc2c(NS(=O)(=O)c3ccc(F)cc3)cccc2C1=O returned INS-1E ATP HTS -2, A1 apoptosis 2 3 and T cruzi HTS 59*.
